From ChEMBL document CHEMBL1142004, “Dipeptidyl aspartyl fluoromethylketones as potent caspase inhibitors: peptidomimetic replacement of the P2 alpha-amino acid by a alpha-hydroxy acid” (Bioorg Med Chem Lett, 2005)

What was measured:
HeLa = assay: Concentration tested for 50% of TNF- alpha induce HeLa cell protection was determined; type: functional, cell-based; details: Homo sapiens
Summary of the method: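 HeLa cells were treated with TNF-α to induce apoptosis, with inhibitor present. Viability was quantified by calcein AM uptake. The value is the inhibitor concentration giving 50% cell protection.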

Mus musculus [1] = assay: Survival of mice with 10 mg/kg of compound treatment after induction of apoptosis by anti-Fas antibody at 6 hr (n=6); type: functional
Summary of the method: (§1)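 Mice received an IV injection of anti-Fas monoclonal antibody; untreated controls received 8 µg. Five minutes later they received an IV dose of inhibitor in an aqueous vehicle containing 50 mM Tris–HCl, or vehicle alone. Six mice per group. Survivors were counted at 1, 3, 6 and 24 h and at 3 days, when the experiment ended, and reported as a percentage of each group.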

Mus musculus [2] = assay: Survival of mice with 0 mg/kg of compound treatment after induction of apoptosis by anti-Fas antibody at 1 hr (n=6); type: functional; summary of the method: as §1
Mus musculus [3] = assay: Survival of mice with 0 mg/kg of compound treatment after induction of apoptosis by anti-Fas antibody at 3 hr (n=6); type: functional; summary of the method: as §1
Mus musculus [4] = assay: Survival of mice with 10 mg/kg of compound treatment after induction of apoptosis by anti-Fas antibody at 3 days(n=6); type: functional; details: 72 h; summary of the method: as §1
Caspase-8 = Caspase-8 (Homo sapiens, UniProt Q14790); assay: Inhibitory concentration against Caspase-8
Sequence of Caspase-8 (Q14790 217-374 limits assumed): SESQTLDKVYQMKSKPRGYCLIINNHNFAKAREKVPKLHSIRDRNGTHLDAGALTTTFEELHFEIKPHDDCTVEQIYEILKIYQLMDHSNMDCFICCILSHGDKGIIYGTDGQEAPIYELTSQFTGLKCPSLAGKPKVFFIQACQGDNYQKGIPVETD
Sequence of Caspase-8 (Q14790 385-479 limits assumed): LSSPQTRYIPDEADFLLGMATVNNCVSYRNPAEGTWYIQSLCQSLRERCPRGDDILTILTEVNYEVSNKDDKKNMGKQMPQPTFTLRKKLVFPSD

Mus musculus [5] = assay: Survival of mice with 1 mg/kg of compound treatment after induction of apoptosis by anti-Fas antibody at 6 hr (n=6); type: functional; summary of the method: as §1
Mus musculus [6] = assay: Survival of mice with 0 mg/kg of compound treatment after induction of apoptosis by anti-Fas antibody at 24 hr (n=6); type: functional; summary of the method: as §1
Mus musculus [7] = assay: Survival of mice with 0.25 mg/kg of compound treatment after induction of apoptosis by anti-Fas antibody at 3 days(n=6); type: functional; details: 72 h; summary of the method: as §1
[8] = biological target: T1, Calpain-1 catalytic subunit (Homo sapiens, UniProt P07384); assay: Inhibitory concentration against Calpain 1
T1 sequence (P07384 whole entry): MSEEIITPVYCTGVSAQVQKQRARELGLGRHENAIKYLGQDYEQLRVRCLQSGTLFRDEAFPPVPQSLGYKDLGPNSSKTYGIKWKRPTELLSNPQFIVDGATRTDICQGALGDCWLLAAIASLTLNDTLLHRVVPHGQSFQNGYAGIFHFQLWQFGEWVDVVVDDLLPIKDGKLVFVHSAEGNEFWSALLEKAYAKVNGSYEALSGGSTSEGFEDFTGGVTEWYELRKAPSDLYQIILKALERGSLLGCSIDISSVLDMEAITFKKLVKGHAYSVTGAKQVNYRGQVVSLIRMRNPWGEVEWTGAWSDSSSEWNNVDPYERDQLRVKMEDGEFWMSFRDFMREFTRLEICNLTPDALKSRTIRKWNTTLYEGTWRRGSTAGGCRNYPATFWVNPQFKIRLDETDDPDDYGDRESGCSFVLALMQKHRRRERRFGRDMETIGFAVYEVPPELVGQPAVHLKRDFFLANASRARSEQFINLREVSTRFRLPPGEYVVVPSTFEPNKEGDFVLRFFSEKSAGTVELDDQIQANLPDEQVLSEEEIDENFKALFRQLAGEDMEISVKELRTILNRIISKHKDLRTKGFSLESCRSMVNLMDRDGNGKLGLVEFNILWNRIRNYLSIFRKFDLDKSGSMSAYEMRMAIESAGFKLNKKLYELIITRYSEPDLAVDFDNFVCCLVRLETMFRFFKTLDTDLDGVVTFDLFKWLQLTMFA
Summary of the method: (§2)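 Isolated-enzyme inhibition assays (calpain-1, cathepsin B, factor Xa) tested inhibitor at concentrations up to 100,000 nM. The read-out was IC50.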

Mus musculus [9] = assay: Survival of mice with 0.25 mg/kg of compound treatment after induction of apoptosis by anti-Fas antibody at 1 hr (n=6); type: functional; summary of the method: as §1
[10] = Inhibitory concentration against Cathepsin B; summary of the method: as §2
[11] = Inhibitory concentration against Caspase-1
Mus musculus [12] = assay: Survival of mice with 10 mg/kg of compound treatment after induction of apoptosis by anti-Fas antibody at 3 hr (n=6); type: functional; summary of the method: as §1
Caspase-7 = biological target: T2, Caspase-7 (Homo sapiens, UniProt P55210); assay: Inhibitory concentration against Caspase-7
T2 sequence (P55210 whole entry): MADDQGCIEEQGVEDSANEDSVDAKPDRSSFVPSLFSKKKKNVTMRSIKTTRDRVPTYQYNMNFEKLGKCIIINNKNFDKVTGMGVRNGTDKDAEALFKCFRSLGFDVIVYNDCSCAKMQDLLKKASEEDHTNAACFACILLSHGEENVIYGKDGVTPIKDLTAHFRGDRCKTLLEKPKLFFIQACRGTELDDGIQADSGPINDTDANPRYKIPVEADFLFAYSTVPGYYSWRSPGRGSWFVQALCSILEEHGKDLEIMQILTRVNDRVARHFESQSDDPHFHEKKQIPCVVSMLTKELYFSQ

Mus musculus [13] = assay: Survival of mice with 0.25 mg/kg of compound treatment after induction of apoptosis by anti-Fas antibody at 6 hr (n=6); type: functional; summary of the method: as §1
Mus musculus [14] = assay: Survival of mice with 0.25 mg/kg of compound treatment after induction of apoptosis by anti-Fas antibody at 3 hr (n=6); type: functional; summary of the method: as §1
Mus musculus [15] = assay: Survival of mice with 10 mg/kg of compound treatment after induction of apoptosis by anti-Fas antibody at 24 hr (n=6); type: functional; summary of the method: as §1
Mus musculus [16] = assay: Survival of mice with 1 mg/kg of compound treatment after induction of apoptosis by anti-Fas antibody at 24 hr (n=6); type: functional; summary of the method: as §1
Mus musculus [17] = assay: Survival of mice with 0.25 mg/kg of compound treatment after induction of apoptosis by anti-Fas antibody at 24 hr (n=6); type: functional; summary of the method: as §1
Caspase-3 = biological target: T3, Caspase-3 (Homo sapiens, UniProt P42574); assay: Inhibitory concentration against human caspase-3
T3 sequence (P42574 whole entry): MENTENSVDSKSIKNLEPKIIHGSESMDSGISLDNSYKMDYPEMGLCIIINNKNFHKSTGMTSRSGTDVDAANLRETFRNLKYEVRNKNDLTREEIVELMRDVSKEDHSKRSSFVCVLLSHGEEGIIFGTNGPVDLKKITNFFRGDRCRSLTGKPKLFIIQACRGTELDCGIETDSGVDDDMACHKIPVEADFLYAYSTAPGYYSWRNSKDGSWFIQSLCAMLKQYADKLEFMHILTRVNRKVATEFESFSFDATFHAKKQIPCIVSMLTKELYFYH

[18] = Inhibitory concentration against Coagulation factor X; summary of the method: as §2
Caspase-6 = biological target: T4, Caspase-6 (Homo sapiens, UniProt P55212); assay: Inhibitory concentration against Caspase-6
T4 sequence (P55212 whole entry): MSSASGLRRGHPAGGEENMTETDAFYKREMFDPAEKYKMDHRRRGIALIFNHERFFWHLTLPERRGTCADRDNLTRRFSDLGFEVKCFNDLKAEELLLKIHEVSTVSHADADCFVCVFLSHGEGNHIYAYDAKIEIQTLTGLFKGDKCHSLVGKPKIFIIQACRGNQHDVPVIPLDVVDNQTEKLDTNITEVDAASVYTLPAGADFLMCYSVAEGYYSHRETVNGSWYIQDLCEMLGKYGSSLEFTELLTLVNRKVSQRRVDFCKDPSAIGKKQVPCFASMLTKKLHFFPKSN

Mus musculus [19] = assay: Survival of mice with 1 mg/kg of compound treatment after induction of apoptosis by anti-Fas antibody at 3 days(n=6); type: functional; details: 72 h; summary of the method: as §1
Mus musculus [20] = assay: Survival of mice with 0 mg/kg of compound treatment after induction of apoptosis by anti-Fas antibody at 3 days(n=6); type: functional; summary of the method: as §1
Mus musculus [21] = assay: Survival of mice with 10 mg/kg of compound treatment after induction of apoptosis by anti-Fas antibody at 1 hr (n=6); type: functional; summary of the method: as §1
Caspase-9 = biological target: T5, Caspase-9 (Homo sapiens, UniProt P55211); assay: Inhibitory concentration against Caspase-9
T5 sequence (P55211 whole entry): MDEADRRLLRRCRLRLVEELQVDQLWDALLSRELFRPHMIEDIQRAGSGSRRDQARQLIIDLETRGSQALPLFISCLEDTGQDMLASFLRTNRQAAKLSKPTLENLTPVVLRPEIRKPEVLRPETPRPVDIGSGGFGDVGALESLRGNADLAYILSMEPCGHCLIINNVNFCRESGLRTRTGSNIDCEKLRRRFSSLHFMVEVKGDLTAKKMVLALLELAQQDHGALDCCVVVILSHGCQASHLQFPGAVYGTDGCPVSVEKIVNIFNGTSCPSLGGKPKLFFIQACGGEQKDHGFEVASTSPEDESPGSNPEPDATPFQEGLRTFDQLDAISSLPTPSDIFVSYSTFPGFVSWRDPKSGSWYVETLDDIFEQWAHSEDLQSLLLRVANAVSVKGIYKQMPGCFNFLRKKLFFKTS

Mus musculus [22] = assay: Survival of mice with 0 mg/kg of compound treatment after induction of apoptosis by anti-Fas antibody at 6 hr (n=6); type: functional; summary of the method: as §1
Mus musculus [23] = assay: Survival of mice with 1 mg/kg of compound treatment after induction of apoptosis by anti-Fas antibody at 3 hr (n=6); type: functional; summary of the method: as §1

SMILES: CC(C)[C@H](OC(=O)Nc1ccccc1)C(=O)NC(CC(=O)O)C(=O)COC(=O)c1c(Cl)cccc1Cl (some centres undefined)
- Concentration (HeLa): 1000 nM

SMILES: C[C@H](OC(=O)Nc1ccccc1)C(=O)NC(CC(=O)O)C(=O)CF (some centres undefined)
- Concentration (HeLa): 1400 nM

SMILES: CC(C)[C@H](OC(=O)Nc1ccccc1)C(=O)NC(CC(=O)O)C(=O)CF (some centres undefined)
- survival at 10 mg/kg (Mus musculus [1]): 100%
- Survival (Mus musculus [2]): 0%
- Survival (Mus musculus [3]): 0%
- survival at 10 mg/kg (Mus musculus [4]): 83%
- IC50 (Caspase-8): 17 nM
- survival at 1 mg/kg (Mus musculus [5]): 100%
- Survival (Mus musculus [6]): 0%
- survival at 0.25 mg/kg (Mus musculus [7]): 0%
- IC50 [8]: > 100000 nM
- survival at 0.25 mg/kg (Mus musculus [9]): 100%
- Concentration (HeLa): 200 nM
- IC50 [10]: > 100000 nM
- IC50 [11]: 12 nM
- survival at 10 mg/kg (Mus musculus [12]): 100%
- IC50 (Caspase-7): 11 nM
- survival at 0.25 mg/kg (Mus musculus [13]): 0%
- survival at 0.25 mg/kg (Mus musculus [14]): 100%
- survival at 10 mg/kg (Mus musculus [15]): 83%
- survival at 1 mg/kg (Mus musculus [16]): 50%
- survival at 0.25 mg/kg (Mus musculus [17]): 0%
- IC50 (Caspase-3): 17 nM
- IC50 [18]: > 100000 nM
- IC50 (Caspase-6): 50 nM
- survival at 1 mg/kg (Mus musculus [19]): 0%
- Survival (Mus musculus [20]): 0%
- survival at 10 mg/kg (Mus musculus [21]): 100%
- IC50 (Caspase-9): 30 nM
- Survival (Mus musculus [22]): 0%
- survival at 1 mg/kg (Mus musculus [23]): 100%

SMILES: CC(C)[C@H](NC(=O)Oc1ccccc1)C(=O)NC(CC(=O)O)C(=O)CF (some centres undefined)
- Concentration (HeLa): 250 nM

SMILES: CC(C)[C@H](OC(=O)Nc1ccccc1)C(=O)NC(CC(=O)O)C(=O)COc1cc(C(F)(F)F)nn1-c1ccccc1 (some centres undefined)
- Concentration (HeLa): 1100 nM

SMILES: CC(C)[C@H](OC(=O)Nc1ccc(Cl)cc1Cl)C(=O)NC(CC(=O)O)C(=O)CF (some centres undefined)
- Concentration (HeLa): 100 nM
